The test system of series [1] is HIV. As to conditions: mostly PI-experienced, aged 6 to 17 years; time to loss of virologic response; cited from earlier work.
Series [2] in a line: Steady-state plasma APV/RTV/FPV pharmacokinetics in HIV-1-infected children. In kind it is in vivo. The gist of the method:
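Dosing used FPV 50 mg/mL oral suspension or 700 mg tablets (≥39 kg), with RTV 80 mg/mL solution or 100 mg capsules (≥33 kg). At week 2, intensive sampling was taken at 0, 1, 2, 4, 6, 8 and 12 h postdose, plus predose samples every 4–12 weeks. Noncompartmental AUC(0–τ), Cmax, Cτ and CL/F were calculated; actual dose had to be within 10% of nominal. Log-transformed mixed-effect ANOVA gave geometric LS mean ratios (90% CI) versus historical healthy adults on FPV 1400 mg BID (n=190) or FPV/RTV 700/100 mg BID (n=159).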

Series [3] can be described thus: Safety: adverse events, laboratory abnormalities, growth. The format is in vivo, HIV-1–infected children. The note with it: for subjects with at least 1 drug-related AE: 2- to <6-year olds (FPV/RTV 2/19; FPV 12/20); for change in median height and weight Z scores: week 48; for subjects with an AE leading to permanent discontinuation of study drug and withdrawal from the study: whole treatment group; for subjects reporting AEs: whole treatment group (FPV 19/20; FPV/RTV 83/89); for subjects with at least 1 drug-related grade 2–4 AE: whole treatment group (FPV/RTV 10/89; FPV 2/20). The gist of the method:
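AEs, growth parameters, hematology and clinical chemistry including a lipid panel were assessed every 4–12 weeks, with follow-up 4 weeks after withdrawal. Severity was graded by the DAIDS Toxicity Table (2004). All study drug was stopped for grade 3/4 AE or toxicity unless clearly unrelated.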

Series [4] deals with HIV-1. Nature of the series: Antiviral response: plasma HIV-1 RNA <400 copies/mL, ITT. The format is in vivo, HIV-1–infected children. The gist of the method: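 Children aged 2–18 years received twice-daily FPV ± RTV plus 2 or 3 active NRTIs, with plasma HIV-1 RNA measured every 4–12 weeks. The ITT (exposed) population was all subjects with ≥1 documented dose. In the snapshot analysis, response at each visit was taken from the last HIV-1 RNA within the visit window. Missing data counted as nonresponse, as did switching or adding background ART, unless toxicity-driven before week 2.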

In series [5] the test system is CD4+ cell. The series is described as follows: CD4+ cell response. As to conditions: week 48; for median CD4+ cell count change from baseline / median percentage CD4+ cell count change from baseline: whole treatment group. In kind it is in vivo, HIV-1–infected children. The gist of the method:
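Lymphocyte subsets were monitored every 4–12 weeks in children given twice-daily FPV ± RTV with an NRTI background, with visits at weeks 2, 4, 8, 12, 16, 24, 36 and 48. CD4+ cell count and CD4+ percentage at week 48 were expressed as change from baseline and summarized as medians.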

For series [6] the following is noted: study APV20003, cited from earlier work.
Series [7] relates to HIV-1. As to conditions: ITT (missing = failure), cited from earlier work.
The test system of series [8] is HIV. The note with it: once-daily, cited from earlier work.
Where [9] appears, read: 2- to <6-year olds (FPV 10/20, all grade 1; FPV/RTV 1/19, grade 2).

Read-outs that look alike come from different tables or passages of the source.

Turning to `CC(C)CN(C[C@@H](O)[C@H](Cc1ccccc1)NC(=O)O[C@H]1CO[C@H]2OCC[C@H]21)S(=O)(=O)c1ccc(N)cc1` [RTV-boosted darunavir, darunavir], in series [1], the “children achieving a viral load of <400 copies/mL at week 48” value is on record as 59%.

Regarding `CC(C)c1nc(CN(C)C(=O)N[C@H](C(=O)N[C@@H](Cc2ccccc2)C[C@H](O)[C@H](Cc2ccccc2)NC(=O)OCc2cncs2)C(C)C)cs1` [RTV, ritonavir], the “plasma RTV Cτ” value in series [2] (RTV 3 mg/kg BID in combination with FPV, across the age groups) is recorded as “higher”.

Take `CC(C)CN(C[C@@H](OP(=O)(O)O)[C@H](Cc1ccccc1)NC(=O)O[C@H]1CCOC1)S(=O)(=O)c1ccc(N)cc1` [FPV, Fosamprenavir]: in series [2] (30 mg/kg twice-daily, 2- to <6-year olds), the “plasma amprenavir exposures compared with 1400 mg twice-daily in adults” value was “higher”. Moreover, in series [2] (plasma), the “samples with undetectable plasma FPV prodrug concentrations” value turned out to be 98%. Also, in series [3] (setting [9]), the “incidence of drug-related vomiting” value is 50%. Also, in series [3], the “subjects with at least 1 drug-related AE” value worked out at 60%; the “change in median height and weight Z scores” value is on record as “Small increases”; the “subjects with an AE leading to permanent discontinuation of study drug and withdrawal from the study” value is reported as “none”; the “subjects reporting AEs” value came out at 95%. The “subjects with at least 1 drug-related grade 2–4 AE” value in series [3] was determined as 10%. Also, the “grade 3/4 hypertriglyceridemia, raised total cholesterol or raised low density lipoprotein cholesterol” value in series [3] (FPV group) is reported as “no grade 3/4 reports”. Moreover, the “subjects with HIV-1 RNA <400 copies/mL at week 48” value (“subjects … at week 48” for short) in series [4] (FPV treatment group (PI-naïve, 2 to <6 yr), snapshot analysis) was determined as 60%. In series [5], the “median CD4+ cell count change from baseline” value was determined as 340 cells/mm^3 and the “median percentage CD4+ cell count change from baseline” value worked out at 8%. The “APV exposures compared with adults receiving FPV/RTV 1400/200 mg QD” value in series [6] (6- to 18-year-old children, 30/6 mg/kg QD) is recorded as “comparable”.

fosamprenavir/ritonavir [FPV/RTV]: the “APV AUC(0–τ) and Cmax compared with adults receiving FPV/RTV 700/100 mg BID” value in series [2] (FPV/RTV 15/3 mg/kg BID, 6- to <12-year olds and 12- to 18-year olds) was “lower”. For the same compound, in series [2] (FPV/RTV 23/3 mg/kg BID, 2- to <6-year olds), the “higher plasma APV AUC(0–τ), Cmax and Cτ values than historical adults receiving FPV/RTV 700/100 mg BID” value was “approximately 50%”. Besides, the “plasma APV exposures compared with the historical adult population” value in series [2] (FPV/RTV 700/100 mg BID, 12- to 18-year-old subjects ≥39 kg) is given as “similar”. The “incidence of drug-related vomiting” value in series [3] (setting [9]) came out at 5%; in series [3] (6- to <12-year olds (9/30; 7 grade 1 and 2 grade 2)), 30%; in series [3] (12- to 18-year olds (3/40, all grade 1)), 8%. For the same compound, the “subjects with at least 1 drug-related AE” value in series [3] was found to be 11%. For the same compound, the “subjects with drug-related AEs” value in series [3] (6- to <12-year olds (13/30)) came to 43%; in series [3] (12- to 18-year olds (15/40)) it was 38%. The “AEs leading to permanent discontinuation of study drug” value in series [3] (6- to <12-year olds (hypertriglyceridemia)) turned out to be 1; in series [3] (12- to 18-year olds (adverse drug reaction and pyelonephritis)), 2. Besides, the “grade 3/4 hypertriglyceridemia” value in series [3] (FPV/RTV group) is “no reports”. Also, the “grade 2–4 diarrhea” value in series [3] (FPV/RTV group (2/89)) came to 2%. Moreover, the “grade 3 increases in total cholesterol” value in series [3] (FPV/RTV group (2 subjects)) is given as 5%. Also, the “grade 2–4 vomiting” value in series [3] (FPV/RTV group (3/89)) is 3%. Besides, in series [3] (FPV/RTV group (4 subjects)), the “grade 3 increases in low density lipoprotein cholesterol” value is given as 9%. The same compound came in with a drug-related nausea in series [3] (adolescent group (6/40)) of 15%. In series [3] (adolescent group (7/40)), this compound yielded a drug-related diarrhea of 18%. In series [3], the “change in median height and weight Z scores” value was “Small increases”. The “subjects with an AE leading to permanent discontinuation of study drug and withdrawal from the study” value in series [3] was “Four”. Besides, in series [3], the “subjects reporting AEs” value is 93%. In addition, the “subjects with at least 1 drug-related grade 2–4 AE” value in series [3] was 11%. Moreover, the “subjects … at week 48” value in series [4] (2- to <6-year olds (14/19)) came to 74%; in series [4] (6- to <12-year-old (16/30)), 53%; in series [4] (12- to 18-year-old (25/40)) it was 63%; in series [4] (ART-naïve subjects, snapshot analysis) it was 83%; in series [4] (PI-experienced subjects, snapshot analysis), 48%; in series [4] (PI-naïve/NRTI-experienced subjects, snapshot analysis), 65%. Also, the “subjects … at week 48” value in series [4] (range across age groups, intent-to-treat [exposed], snapshot analysis) was 53–74%. Also, the “median CD4+ cell count change” value is on record as 174 cells/mm^3 in series [5] (2- to <6-year olds), 210 cells/mm^3 in series [5] (6- to <12-year olds) and 140 cells/mm^3 in series [5] (12- to 18-year olds). For the same compound, the entries for the “percentage CD4+ cell count change” value in series [5] (2- to <6-year olds), in series [5] (6- to <12-year olds) and in series [5] (12- to 18-year olds) were 10%, 7% and 7%, respectively. For the same compound, in series [5], the “median CD4+ cell count change from baseline” value stood at 190 cells/mm^3. Besides, in series [5], the “median percentage CD4+ cell count change from baseline” value is reported as 8%. For the same compound, the “lower APV exposure than adults receiving FPV/RTV 1400/200 mg QD” value in series [6] (2- to <6-year-old children, FPV/RTV 30/6 mg/kg QD) is ~ 28%.

Consider lopinavir (LPV)/RTV [LPV/RTV], for which the “subjects with HIV-1 RNA <400 copies/mL after 48 weeks” value in series [7] (ART-naïve) is listed as 88%; in series [7] (PI-experienced/NRTI-experienced) it was 58%; in series [7] (PI-naïve/NRTI-experienced) it was 84%.

`COC(=O)N[C@H](C(=O)N[C@@H](Cc1ccccc1)[C@@H](O)CN(Cc1ccc(-c2ccccn2)cc1)NC(=O)[C@@H](NC(=O)OC)C(C)(C)C)C(C)(C)C` [RTV-boosted atazanavir, atazanavir]: the results for the “response rate for HIV RNA <400 copies/mL at week 48” value in series [8] (ART-experienced 6- to <18-year olds (8/25)) and in series [8] (ART-naïve 6- to <18-year olds (14/16)) were 32% and 88%, respectively.

The values are drawn from publication PMC3882305 (The Pediatric Infectious Disease Journal, 2013).
